The results in this text go back to ChEMBL document CHEMBL1132923, “Substituted benzamide inhibitors of human rhinovirus 3C protease: structure-based design, synthesis, and biological evaluation” (J Med Chem, 2000).

pEC50, pKi: −log10 of the molar value. Converted amounts (≈) assume the structure as drawn. The source made the active and inactive calls. The calls are words filed in the database; no cut-off is given here.

The first test concerns HeLa. Description: Antiviral activity using H1HeLa cells (ATCC) infected with HRV-14 (range). In kind it is functional, cell-based. Conditions: Homo sapiens. Put shortly: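 H1-HeLa cells were grown in MEM with 10% FBS and infected with HRV-14 at moi 0.08, or mock-infected with medium. Cells were resuspended at 8 × 10^5 cells/mL with drug and read 2 days later by XTT/PMS formazan absorbance at 450/650 nm. EC50 is the concentration restoring formazan to 50% of drug-free uninfected cells. Values come from a single run or the mean of ≥2.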
The compound `CCOC(=O)c1ccc(OCCC2CCN(c3ccc(C)nn3)CC2)cc1` [PIRODAVIR] gave a pEC50 of 7.70.

A further test concerns HeLa. In words: Antiviral activity measured as minimal inhibitory concentration using H1HeLa cells (ATCC) infected with HRV-14. It counts as functional. Conditions: Homo sapiens.
`CCOC(=O)c1ccc(OCCC2CCN(c3ccc(C)nn3)CC2)cc1` [PIRODAVIR] came in with an MIC of 0.03 µM (≈ 0.0111 µg/mL).

Another test concerns the target T1, Human rhinovirus A protease (Human rhinovirus sp.) (UniProt Q4U254).
T1 sequence (whole entry): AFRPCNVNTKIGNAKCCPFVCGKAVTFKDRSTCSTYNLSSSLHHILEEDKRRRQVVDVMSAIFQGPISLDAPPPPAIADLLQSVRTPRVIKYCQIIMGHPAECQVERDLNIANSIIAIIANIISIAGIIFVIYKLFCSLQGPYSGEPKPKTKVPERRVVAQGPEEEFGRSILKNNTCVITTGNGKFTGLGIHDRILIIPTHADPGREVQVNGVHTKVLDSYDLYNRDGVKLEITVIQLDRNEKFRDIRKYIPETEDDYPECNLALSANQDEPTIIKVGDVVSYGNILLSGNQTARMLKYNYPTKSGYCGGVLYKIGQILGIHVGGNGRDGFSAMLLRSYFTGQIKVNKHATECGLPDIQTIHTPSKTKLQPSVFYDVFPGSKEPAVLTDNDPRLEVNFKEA
Description: Irreversible inhibition of Human Rhinovirus (HRV-14) 3C Protease measured as inactivation constant; inhibition@ 25. The settings on record: concentration not given here. The method, boiled down: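 FRET-based continuous fluorometric assay of 3C protease activity. Reactions were started by adding 50 nM 3CP to 1 µM substrate across three to five inhibitor concentrations. First-order inactivation rate constants were fitted by nonlinear regression at each concentration. kobs/[I] was taken by the slope method, with data adjusted for substrate depletion where needed.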
For the compound `CCOC(=O)/C=C/c1cc(C(N)=O)ccc1C`, the inhibition was 10%.

The target in another test is T2, Human rhinovirus A protease (Human rhinovirus sp., UniProt Q4U254).
T2 sequence (Q4U254 whole entry): T1 sequence (whole entry)
Description: Inhibition of Human Rhinovirus (HRV-14) 3C Protease.
Details: not given
Put shortly:
(§1)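 Serotype 14 3C protease activity was followed by a fluorescence resonance energy transfer substrate assay, and reversible inhibition constants (Ki) were determined from it.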
`NC(=O)c1cccc(C=O)c1`: the negative logarithm of the Ki (pKi) was 3.98.

For a further test, the target named is T2, Human rhinovirus A protease. Description: The compound was tested for binding affinity of Human Rhinovirus (HRV) 3C Protease.
Details: not given
The method, boiled down:
as §1
Take `NC(=O)c1cccc(/C=C/C(=O)c2ccco2)c1`: the pKi is 5.72. Still for that read-out and setting: as for `NC(=O)c1ccc2c(c1)C=CC2=O`, the figure is 6.92; as for `CN(C)c1ccc(C(=O)/C=C/c2cccc(C(N)=O)c2)cc1`, 5.05. Same read-out and setting: the same measure for `NC(=O)c1cccc(/C=C/C(=O)c2ccccc2)c1`: 6.40; for `NC(=O)c1cccc(/C=C/C(=O)c2ccccn2)c1`: 5.74. The same measure, in the same setting: as for `COc1ccc(C(=O)/C=C/c2cccc(C(N)=O)c2)cc1`, the figure is 5.74; as for `CC(=O)/C=C/c1cccc(C(N)=O)c1`, 4.60.

A further test concerns the target T1, Human rhinovirus A protease (Human rhinovirus sp.). In words: Irreversible inhibition of Human Rhinovirus (HRV-14) 3C Protease. The settings on record: Rhinovirus B. Put shortly:
(§2)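 For serotype 14 3C protease under irreversible inactivation, reactions were started by adding 50 nM enzyme to 1 µM FRET substrate plus typically three to five inhibitor concentrations, monitored continuously. First-order inactivation rate constants came from nonlinear regression when <20% substrate was consumed; otherwise data were corrected for substrate depletion. kobs/[I] was derived by the slope method.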
Compound `CCOC(=O)/C=C/c1cc(CN2CCN(C(=O)OCC)CC2)cc(C(N)=O)c1` gave a K obs / 1 of 130 M⁻¹ s⁻¹. The compound `CCOC(=O)/C=C/c1cc(CN2CCN(c3ccccn3)CC2)cc(C(N)=O)c1` had a K obs / 1 of 269 M⁻¹ s⁻¹. The same measure, in the same setting: the same measure for `NC(=O)c1cccc(/C=C/C(=O)OCCc2ccccc2)c1`: 83 M⁻¹ s⁻¹. Same read-out and setting: the same measure for `CCOC(=O)/C=C/c1cc(CSc2nnc(-c3ccccn3)o2)cc(C(N)=O)c1`: 286 M⁻¹ s⁻¹; for `CCOC(=O)/C=C/c1cccc(C(N)=O)c1`: 52 M⁻¹ s⁻¹; for `CCOC(=O)/C=C/c1cc(O)cc(C(N)=O)c1`: 47 M⁻¹ s⁻¹. Still for that read-out and setting: the same measure for `NC(=O)c1cccc(/C=C/C(=O)OCCO)c1`: 42 M⁻¹ s⁻¹.

Turning to `CCOC(=O)/C=C/c1cc(CN2CCN(c3ncccn3)CC2)cc(C(N)=O)c1`, the K obs / 1 came to 163 M⁻¹ s⁻¹. Still for that read-out and setting: as for `CCOC(=O)/C=C/c1cc(CN(CC)Cc2ccncc2)cc(C(N)=O)c1`, the figure is 96 M⁻¹ s⁻¹; as for `COC(=O)/C=C/c1cccc(C(N)=O)c1`, 28 M⁻¹ s⁻¹; as for `NC(=O)c1cccc(/C=C/C(=O)OCc2ccccn2)c1`, 57 M⁻¹ s⁻¹. As for `CCOC(=O)/C=C/c1cc(CN2CCN(c3ccccc3C#N)CC2)cc(C(N)=O)c1`, the K obs / 1 is 139 M⁻¹ s⁻¹. The same measure, in the same setting: the same measure for `NC(=O)c1cccc(/C=C/C(=O)OCc2ccccc2)c1`: 25 M⁻¹ s⁻¹; for `CCOC(=O)/C=C/c1cc(CO)cc(C(N)=O)c1`: 54 M⁻¹ s⁻¹.

The next test shares this target. In words: Irreversible inhibition of Human Rhinovirus (HRV-14) 3C Protease measured as inactivation constant; no inhibition.
Details: not given
The method, boiled down:
as §2
Consider `CCOC(=O)/C=C/c1cccc(C(=O)O)c1`, for which the “K obs / 1” value is “inactive”.

The next test shares this target. Description: The compound was tested for irreversible inhibition of Human Rhinovirus (HRV) 3C Protease.
Details: not given
The method, boiled down:
as §2
For `CCOC(=O)/C=C/c1ccc(OCc2ccccc2)c(C(N)=O)c1`, the K obs / 1 is 30 M⁻¹ s⁻¹.

The target in another test is T2, Human rhinovirus A protease. In words: The compound was tested for reversible inhibition of Human Rhinovirus (HRV) 3C Protease.
Details: not given
Take `CCOC(=O)/C(C#N)=C/c1cccc(C(N)=O)c1`: the negative logarithm of the Ki (pKi) was 5.82.

The pEC50 is the negative decadic logarithm of the EC50, by convention in mol/L. Higher therefore signals a small EC50. As a reminder, the inhibition is the drop in the measured response relative to a control, in per cent. Low values mean a weak effect, high ones a strong effect. Broadly, the pKi is the negative decadic logarithm of the Ki, by convention in mol/L. Lower therefore signals a large Ki.
